What was measured:
[1] = system: MCF7; assay: Antiproliferative activity against human MCF7 cells by MTT assay; assay type: functional, cell-based
Summary of the method: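 Cells plated at 8 × 10^3/well (MDA-MB-231) or 10^4/well (MCF7) in 96-well plates. Compounds fed in media with 5% FBS (MDA-MB-231) or 1% FBS (MCF7). MTT read-out of viable cells.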

[2] = system: MDA-MB-468; assay: Growth inhibition of human MDA-MB-468 cells assessed as cell growth at 10 uM after 48 hrs by sulforhodamine B assay; assay type: functional; settings: MDA-MB-468, 48 h, read-out: Activity
Summary of the method: (§1)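 Single-dose NCI-60 screen: adherent cells in RPMI 1640 with 5% FBS were exposed to 10 µM for 48 h at 37 °C after a 24 h preincubation. They were fixed in situ with cold TCA (10% final), stained with 0.4% SRB in 1% acetic acid, solubilized in 10 mM Tris base, and read at 515 nm. Percent growth was taken relative to time-zero and control plates.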

[3] = system: MCF7; assay: Growth inhibition of human MCF7 cells assessed as cell growth at 10 uM after 48 hrs by sulforhodamine B assay; assay type: functional; settings: MCF7, 48 h, read-out: Activity; summary of the method: as §1
[4] = system: DU-145; assay: Growth inhibition of human DU145 cells assessed as cell growth at 10 uM after 48 hrs by sulforhodamine B assay; assay type: functional; settings: DU-145, 48 h, read-out: Activity
Summary of the method: (§2)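 NCI-60 single-dose screen at 10 µM: cells in RPMI 1640 with 5% FBS, preincubated 24 h, then exposed 48 h at 37 °C. TCA fixation (16% final for suspension cells), SRB staining, absorbance 515 nm. Percent growth relative to time-zero and untreated control plates; negative values indicate cell kill.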

[5] = system: SN12C; assay: Growth inhibition of human SN12C cells assessed as cell growth at 10 uM after 48 hrs by sulforhodamine B assay; assay type: functional; settings: read-out: Activity
Summary of the method: (§3)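 Single-dose NCI-60 test at 10 µM. Cells were grown in RPMI 1640 with 5% FBS and 2 mM L-glutamine, preincubated 24 h, with T0 plates TCA-fixed. Exposure was 48 h at 37 °C, 5% CO2. Cells were fixed with cold TCA (final 10%, 4 °C, 60 min), stained with SRB and read at 515 nm. Percent growth was taken relative to T0 and untreated control; negative values denote cell kill.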

[6] = system: OVCAR-5; assay: Growth inhibition of human OVCAR5 cells assessed as cell growth at 10 uM after 48 hrs by sulforhodamine B assay; assay type: functional; settings: OVCAR-5, 48 h, read-out: Activity; summary of the method: as §1
[7] = system: IGROV-1; assay: Growth inhibition of human IGROV1 cells assessed as cell growth at 10 uM after 48 hrs by sulforhodamine B assay; assay type: functional; settings: IGROV-1, 48 h, read-out: Activity; summary of the method: as §2
[8] = system: UACC-257; assay: Growth inhibition of human UACC257 cells assessed as cell growth at 10 uM after 48 hrs by sulforhodamine B assay; assay type: functional; settings: UACC-257, 48 h, read-out: Activity; summary of the method: as §3
[9] = system: SF-295; assay: Growth inhibition of human SF295 cells assessed as cell growth at 10 uM after 48 hrs by sulforhodamine B assay; assay type: functional; settings: SF-295, 48 h, read-out: Activity; summary of the method: as §1
[10] = system: HT-29; assay: Growth inhibition of human HT-29 cells assessed as cell growth at 10 uM after 48 hrs by sulforhodamine B assay; assay type: functional; settings: HT-29, 48 h, read-out: Activity; summary of the method: as §2
[11] = system: NCI-H226; assay: Growth inhibition of human NCI-H226 cells assessed as cell growth at 10 uM after 48 hrs by sulforhodamine B assay; assay type: functional; settings: NCI-H226, 48 h, read-out: Activity; summary of the method: as §1
[12] = system: HOP-92; assay: Growth inhibition of human HOP92 cells assessed as cell growth at 10 uM after 48 hrs by sulforhodamine B assay; assay type: functional; settings: HOP-92, 48 h, read-out: Activity; summary of the method: as §2
[13] = Growth inhibition of human EKVX cells assessed as cell growth at 10 uM after 48 hrs by sulforhodamine B assay; assay type: functional; settings: read-out: Activity; summary of the method: as §2
[14] = system: BT-549; assay: Growth inhibition of human BT549 cells after 48 hrs by sulforhodamine B assay; assay type: functional; settings: BT-549, 48 h
Summary of the method: (§4)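 NCI-60 screen: cells in RPMI 1640 with 5% FBS and 2 mM glutamine, 5000–40,000 cells/well, preincubated 24 h. Five concentrations (10-fold dilutions; 100 to 0.001 µM) applied for 48 h at 37 °C. TCA fixation, SRB stain, absorbance at 515 nm. Time-zero plates included; GI50 where 100×(T−T0)/(C−T0)=50.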

[15] = system: A498; assay: Growth inhibition of human A498 cells after 48 hrs by sulforhodamine B assay; assay type: functional; settings: A498, 48 h; summary of the method: as §4
[16] = system: OVCAR-4; assay: Growth inhibition of human OVCAR4 cells after 48 hrs by sulforhodamine B assay; assay type: functional; settings: OVCAR-4, 48 h
Summary of the method: (§5)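 NCI-60 panel cells grown in RPMI 1640 with 5% FBS and 2 mM L-glutamine, seeded at 5000–40,000 cells/well and preincubated 24 h. Five 10-fold dilutions (0.001–100 µM) from DMSO stocks were added for 48 h at 37 °C. Adherent cells were fixed with cold TCA (10% final) for 60 min at 4 °C, stained with 0.4% SRB, and read at 515 nm. GI50 was set where 100×(T−T0)/(C−T0)=50.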

[17] = system: M14; assay: Growth inhibition of human M14 cells after 48 hrs by sulforhodamine B assay; assay type: functional; settings: M14, 48 h; summary of the method: as §4
[18] = system: LOX IMVI; assay: Growth inhibition of human LOXIMVI cells after 48 hrs by sulforhodamine B assay; assay type: functional; summary of the method: as §4
[19] = Growth inhibition of human HCC2998 cells after 48 hrs by sulforhodamine B assay; assay type: functional; settings: HCC 2998, 48 h; summary of the method: as §4
[20] = system: NCI-H460; assay: Growth inhibition of human NCI-H460 cells after 48 hrs by sulforhodamine B assay; assay type: functional; settings: NCI-H460, 48 h; summary of the method: as §5
[21] = system: HOP-92; assay: Growth inhibition of human HOP92 cells after 48 hrs by sulforhodamine B assay; assay type: functional; settings: HOP-92, 48 h; summary of the method: as §4
[22] = Growth inhibition of human EKVX cells after 48 hrs by sulforhodamine B assay; assay type: functional; summary of the method: as §4
[23] = system: RPMI-8226; assay: Growth inhibition of human RPMI8226 cells after 48 hrs by sulforhodamine B assay; assay type: functional; settings: RPMI-8226, 48 h
Summary of the method: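 NCI-60 suspension lines in RPMI 1640 with 5% FBS and 2 mM L-glutamine, preincubated 24 h. A five-concentration 10-fold series (0.001–100 µM) was given for 48 h at 37 °C. Settled cells were fixed with 80% TCA (16% final), stained with SRB, and read at 515 nm. GI50 was taken where 100×(T−T0)/(C−T0)=50, with T0 plates fixed at drug addition.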

[24] = system: CCRF-CEM; assay: Growth inhibition of human CCRF-CEM cells after 48 hrs by sulforhodamine B assay; assay type: functional; summary of the method: as §4
[25] = Antiproliferative activity against mouse +SA cells by MTT assay; assay type: functional, cell-based; settings: +SA cell
Summary of the method: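 Mouse +SA mammary epithelial cells in serum-free DMEM/F12 with BSA, transferrin, insulin and EGF. Compounds from DMSO stock conjugated to BSA (overnight, 37 °C); 0–40 µM, final DMSO <0.1%. MTT 0.42 mg/mL for 4 h at 37 °C, isopropanol solubilization, OD 570 nm. Cell number from a standard curve; IC50 by non-linear regression.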

SMILES	IC50 [1]	growth at 10 µM [2]	growth at 10 µM [3]	growth at 10 µM [4]	growth at 10 µM [5]	growth at 10 µM [6]	growth at 10 µM [7]	growth at 10 µM [8]	growth at 10 µM [9]	growth at 10 µM [10]	growth at 10 µM [11]	growth at 10 µM [12]	growth at 10 µM [13]	GI50 [14]	GI50 [15]	GI50 [16]	GI50 [17]	GI50 [18]	GI50 [19]	GI50 [20]	further results
CC(C)=CCC/C(C)=C/CC/C(C)=C/CC[C@]1(C)CCc2c3c(c(C)c(C)c2O1)OCN(CCCCCO)C3	> 20000 nM	87.4%	24.3%	99.6%	78.5%	94.4%	63.7%	110%	92.7%	55.1%	102%	63.4%	90.6%	7340 nM	5760 nM	5680 nM	6630 nM	6070 nM	2530 nM	5180 nM	GI50 [21]: 5420 nM; GI50 [22]: 6080 nM; GI50 [23]: 9910 nM; GI50 [24]: 7830 nM; IC50 [25]: 1700 nM
CC(C)=CCC/C(C)=C/CC/C(C)=C/CC[C@]1(C)CCc2c3c(cc(C)c2O1)OCN(CCCO)C3	> 20000 nM	-29%	-94.2%	-13.6%	11.7%	40.4%	-6.58%	64.2%	74%	-76.7%	98.7%	63.1%	82.7%	2000 nM	1460 nM	1640 nM	1920 nM	1690 nM	1740 nM	1930 nM	GI50 [21]: 1460 nM; GI50 [22]: 5110 nM; GI50 [23]: 2160 nM; GI50 [24]: 2590 nM; IC50 [25]: 1800 nM
